Consider 7 compounds from ChEMBL document CHEMBL1765035, “Radiosynthesis and in vivo evaluation of 1-[18F]fluoroelacridar as a positron emission tomography tracer for P-glycoprotein and breast cancer resistance protein” (Bioorg Med Chem, 2011).

Data set [1] in a line: Inhibition of human Pgp overexpressed in […]-MDR1 cells assessed as inhibition of R123 efflux after 60 mins. Format: cell-based, MDCK-II. The following applies: 1 h.
A short description of data set [2]: Drug uptake in Sprague-Dawley rat humerus after 1.8 mins in presence of 5 mg/kg elacridar. Format: ADME, organism-based. Set-up: dose 5 mg/kg. As to conditions: in vivo, 0.03 h. The method, boiled down: (§1)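 Isoflurane-anaesthetised female Sprague Dawley rats (n=3, warmed about 38°C), femoral catheters. [18F] tracer given i.v. (33±3 MBq), followed by a dynamic 150 min microPET scan. […] Whole brain or humerus outlined on summation images; time-activity curves given as SUV (mean±SD).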

The nature of data set [3]: Ratio of drug level in brain to blood in Mdr1a/b(-/-)/Bcrp1(-/-) mouse. The data set is classed as ADME, tissue-based. The method, boiled down: (§2)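 Female FVB wild-type and Mdr1a/b(−/−)Bcrp1(−/−) mice (n=3 each), isoflurane-anaesthetised. [18F] tracer given via tail vein (6±1 MBq), 60 min dynamic microPET. Brain SUV at 50-60 min divided by whole-blood SUV; blood taken retro-orbitally at scan end and gamma-counted. Groups compared by 2-tailed t-test.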

For data set [4], the system named is Brain. Put plainly: Drug uptake in Sprague-Dawley rat brain at 33 +/- 3 MBq, iv administered 60 mins before 5 mg/kg, iv elacridar injection measured after 25 mins. The data set is classed as ADME, organism-based. The following applies: in vivo. Set-up: dose 5 mg/kg, route intravenous. Summed up:
as §1

The test system of data set [5] is Brain. Put plainly: Drug uptake in Sprague-Dawley rat brain at 33 +/- 3 MBq, iv administered 60 mins before 5 mg/kg, iv elacridar injection measured after 140 mins. The data set is classed as ADME, organism-based. As to conditions: in vivo. On the set-up: dose 5 mg/kg, route intravenous. Summed up: as §1
The test system of data set [6] is Plasma. Kind of data set: Drug concentration in Sprague-Dawley rat plasma assessed as radiometabolites at 74 +/- 23 MBq after 20 mins by SPE assay relative to total plasma concentration. The data set is classed as ADME, cell-free. The method, boiled down:
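Female Sprague-Dawley rats (n=3) under isoflurane, given i.v. [18F]-tracer (74±23 MBq, 17.2±3.9 nmol or 37±10 μg/kg unlabelled) without PET imaging. Arterial blood was drawn at 10, 20 and 30 min, with a terminal sample at 40 min. Plasma was obtained by centrifugation (3000×g, 5 min) and run through solid-phase extraction. The plasma, H2O and MeOH fractions were gamma-counted. Polar radiometabolites (fractions 1+2) are given as % of total plasma activity.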

Data set [7] in a line: Drug uptake in Sprague-Dawley rat humerus after 140 mins in presence of 5 mg/kg elacridar. The data set is classed as ADME, organism-based. On the set-up: dose 5 mg/kg. As to conditions: in vivo. Summed up: as §1
Data set [8] concerns Brain. Kind of data set: Drug uptake in Sprague-Dawley rat brain after 40 mins by reversed-phase HPLC. Format: ADME, tissue-based. The following applies: in vivo. Summed up:
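Same rat group (n=3) injected i.v. with [18F] tracer and sacrificed at 40 min. Brain washed with ice-cold H2O, homogenized in 0.9% NaCl and extracted with CH3CN. Supernatant diluted 1:1 with 0.1% TFA and analysed by reversed-phase HPLC with UV 257 nm and radioactivity detection. Value is unchanged tracer as % of total brain radioactivity.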

Data set [9] deals with Brain. Put plainly: Drug uptake in Sprague-Dawley rat brain at 33 +/- 3 MBq, iv administered 60 mins before 5 mg/kg, iv elacridar injection measured after 0.9 to 1.3 mins. The data set is classed as ADME, organism-based. Set-up: dose 5 mg/kg, route intravenous. As to conditions: in vivo. The method, boiled down: as §1
The nature of data set [10]: Ratio of drug level in brain to blood in wild-type mouse. Format: ADME, tissue-based. Summed up:
as §2

Data set [11] has as its system Plasma. Put plainly: Drug concentration in Sprague-Dawley rat plasma assessed as radiometabolites at 74 +/- 23 MBq after 40 mins by SPE assay relative to total plasma concentration. Format: ADME, cell-free. Summed up:
(§3)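 Female Sprague Dawley rats (n=3, isoflurane, no PET) given [18F] tracer i.v. (74±23 MBq). Blood drawn at 10, 20, 30 min and terminally at 40 min. Plasma centrifuged and run through SPE. Polar radiometabolites are counted as fractions 1+2 by gamma counter, as % of total plasma activity. At 40 min the MeOH fraction also went to reversed-phase HPLC.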

Data set [12] deals with Plasma. Put plainly: Drug concentration in Sprague-Dawley rat plasma assessed as radiometabolites at 74 +/- 23 MBq after 10 mins by SPE assay relative to total plasma concentration. Format: ADME, cell-free. The method, boiled down: as §3
In data set [13] the test system is Plasma. Kind of data set: Drug concentration in Sprague-Dawley rat plasma assessed as radiometabolites at 74 +/- 23 MBq after 30 mins by SPE assay relative to total plasma concentration. The data set is classed as ADME, cell-free. As to conditions: 0.5 h. Summed up:
as §3

For another data set, the system named is MDCK-II. As to conditions: Homo sapiens, 3.7 uM.

The structures appear in SMILES notation.

A word on the IC50: it is the concentration that inhibits the measured activity by half. As for `COc1cc2c(cc1OC)CN(CCc1ccc(NC(=O)c3cc(Cl)cc4c(=O)c5cccc(OC)c5[nH]c34)cc1)CC2`, the IC50 in data set [1] worked out at 1400 nM.

As to `COc1cc2c(cc1OC)CN(CCc1ccc(NC(=O)c3ccc(Cl)c4c(=O)c5cccc(OC)c5[nH]c34)cc1)CC2`, the concentration for half-maximal inhibition (IC50) in data set [1] was determined as 3800 nM.

What is called Kp is the ratio of the level in a tissue or fluid to that in plasma or blood. Consider `COc1cc2c(cc1OC)CN(CCc1ccc(NC(=O)c3ccc([18F])c4c(=O)c5cccc(OC)c5[nH]c34)cc1)CC2`, for which the SUV in data set [2] came to 1.42; in the data set on Brain [4], 0.14; in the data set on Brain [5], 1.14; in data set [7], 4.59; in the data set with Brain [9], 0.46. Besides, the Kp in [3] is 11.6; in data set [10], 1.5. Further, the Cp in the data set on Plasma [6] is on record as 6%; in the data set with Plasma [11], 13%; in the data set on Plasma [12], 6%; in the data set with Plasma [13], 12%. In the data set with Brain [8], the Drug uptake was 93%.

For orientation: inhibition means the percentage by which the read-out fell short of the control. Low values mean little suppression, high ones strong suppression. On to `COc1cc2c(cc1OC)CN(CCc1ccc(NC(=O)c3cccc4c(=O)c5cccc(OC)c5[nH]c34)cc1)CC2`, for which the inhibition in the data set on MDCK-II is 100%.

As for `COc1cc2c(cc1OC)CN(CCc1ccc(NC(=O)c3cc(F)cc4c(=O)c5cccc(OC)c5[nH]c34)cc1)CC2`, the IC50 in data set [1] stood at 600 nM.

Turning to `COc1cc2c(cc1OC)CN(CCc1ccc(NC(=O)c3ccc([N+](=O)[O-])c4c(=O)c5cccc(OC)c5[nH]c34)cc1)CC2`, in data set [1], the IC50 stood at 1600 nM.

As for `COc1cc2c(cc1OC)CN(CCc1ccc(NC(=O)c3ccc(F)c4c(=O)c5cccc(OC)c5[nH]c34)cc1)CC2`, the IC50 in [1] stood at 1700 nM.
